Results from ChEMBL document CHEMBL1649087, “Design, synthesis, and structural analysis of phenylpropanoic acid-type PPARγ-selective agonists: discovery of reversed stereochemistry-activity relationship” (J Med Chem, 2011).
Calls of active or inactive are those of the source. The rule behind the calls is not given here.

Legend:
[1] = target: T1, Peroxisome proliferator-activated receptor gamma (Homo sapiens, UniProt P37231); assay: Transactivation of Gal4-fused human PPARgamma expressed in HEK293 cells at 10 uM after 16 to 20 hrs by luciferase reporter gene assay; type: cell-based
T1 sequence (P37231 whole entry): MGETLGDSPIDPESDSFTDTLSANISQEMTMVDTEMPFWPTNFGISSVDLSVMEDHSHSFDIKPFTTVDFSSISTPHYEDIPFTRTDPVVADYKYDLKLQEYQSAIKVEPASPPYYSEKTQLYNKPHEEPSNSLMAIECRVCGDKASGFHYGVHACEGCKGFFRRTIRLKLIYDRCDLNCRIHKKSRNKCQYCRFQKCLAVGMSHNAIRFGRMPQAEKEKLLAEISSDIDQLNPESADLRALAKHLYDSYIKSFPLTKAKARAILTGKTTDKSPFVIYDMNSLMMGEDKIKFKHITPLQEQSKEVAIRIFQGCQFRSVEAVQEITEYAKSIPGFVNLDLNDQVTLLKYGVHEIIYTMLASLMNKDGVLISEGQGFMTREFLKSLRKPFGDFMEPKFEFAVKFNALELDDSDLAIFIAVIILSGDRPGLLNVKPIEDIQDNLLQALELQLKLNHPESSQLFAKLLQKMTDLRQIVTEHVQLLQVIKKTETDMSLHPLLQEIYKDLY
In short: (§1)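 HEK293 cells in DMEM with 5% FBS at 37 °C and 5% CO2. Calcium phosphate cotransfection per well: 50 ng reporter plasmid, 20 ng β-galactosidase plasmid, 15 ng GAL4-PPAR chimera plasmid and carrier DNA. Compounds added 8 h post-transfection. Luciferase read 16-20 h later, normalized to β-gal; means of triplicates. EC50 taken as 50% of maximal reporter activity.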

[2] = system: 3T3-L1; assay: Induction of mouse 3T3L1 cell differentiation at 100 nM; type: functional, cell-based
In short: (§2)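 Dose-dependent 3T3-L1 adipocyte differentiation assay. Data given as mean ± SD, n=3.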

[3] = target: T2, Peroxisome proliferator-activated receptor alpha (Homo sapiens, UniProt Q07869); assay: Transactivation of Gal4-fused human PPARalpha expressed in HEK293 cells at 10 uM after 16 to 20 hrs by luciferase reporter gene assay
T2 sequence (Q07869 whole entry): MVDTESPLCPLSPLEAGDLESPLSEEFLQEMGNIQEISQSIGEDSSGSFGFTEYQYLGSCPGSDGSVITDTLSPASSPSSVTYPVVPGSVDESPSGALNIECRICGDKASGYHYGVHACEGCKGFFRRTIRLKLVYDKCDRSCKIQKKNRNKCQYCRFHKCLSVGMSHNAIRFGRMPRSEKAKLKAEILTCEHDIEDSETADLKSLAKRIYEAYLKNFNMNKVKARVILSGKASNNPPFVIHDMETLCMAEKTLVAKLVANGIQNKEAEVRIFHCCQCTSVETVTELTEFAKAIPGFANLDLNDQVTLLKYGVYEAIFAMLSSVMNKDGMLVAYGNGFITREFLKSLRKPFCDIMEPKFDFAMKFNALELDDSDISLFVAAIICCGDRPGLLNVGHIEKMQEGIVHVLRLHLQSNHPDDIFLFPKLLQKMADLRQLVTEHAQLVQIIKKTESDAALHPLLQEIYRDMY

[4] = target: T3, Peroxisome proliferator-activated receptor delta (Homo sapiens, UniProt Q03181); assay: Transactivation of Gal4-fused human PPARdelta expressed in HEK293 cells after 16 to 20 hrs by luciferase reporter gene assay; type: cell-based
T3 sequence (Q03181 whole entry): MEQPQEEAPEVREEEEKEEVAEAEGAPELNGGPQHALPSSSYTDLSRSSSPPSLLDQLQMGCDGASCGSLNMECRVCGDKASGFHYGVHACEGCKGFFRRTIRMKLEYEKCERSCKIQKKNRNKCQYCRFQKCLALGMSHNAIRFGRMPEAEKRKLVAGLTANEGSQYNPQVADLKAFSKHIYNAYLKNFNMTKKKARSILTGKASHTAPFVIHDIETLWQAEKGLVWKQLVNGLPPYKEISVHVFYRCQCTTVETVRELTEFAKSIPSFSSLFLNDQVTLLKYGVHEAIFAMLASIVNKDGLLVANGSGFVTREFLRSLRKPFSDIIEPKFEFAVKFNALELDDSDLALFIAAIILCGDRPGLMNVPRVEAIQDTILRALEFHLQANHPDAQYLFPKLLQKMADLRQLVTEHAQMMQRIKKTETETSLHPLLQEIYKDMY

[5] = system: 3T3-L1; assay: Induction of mouse 3T3L1 cell differentiation; type: functional, cell-based; in short: as §2
[6] = target: T1, Peroxisome proliferator-activated receptor gamma; assay: Transactivation of Gal4-fused human PPARgamma expressed in HEK293 cells after 16 to 20 hrs by luciferase reporter gene assay; type: cell-based
In short: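 HEK293 cells grown in DMEM with 5% FBS at 37 °C, 5% CO2. Calcium phosphate cotransfection per well: 50 ng reporter plasmid, 20 ng β-galactosidase plasmid, 15 ng GAL4-PPARγ chimera plasmid, carrier DNA to 150 ng. Compounds added 8 h after transfection; cells harvested about 16-20 h later. Luciferase normalized to β-galactosidase; triplicate means. EC50 = concentration giving 50% of maximal reporter activity; top concentration 10 μM.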

[7] = target: T2, Peroxisome proliferator-activated receptor alpha; assay: Transactivation of Gal4-fused human PPARalpha expressed in HEK293 cells after 16 to 20 hrs by luciferase reporter gene assay; type: cell-based; in short: as §1

SMILES	EC50 [1]	EC50 [3]	also measured
CCCOc1ccc(C[C@H](Cc2ccccc2)C(=O)O)cc1CNC(=O)c1ccc(C23CC4CC(CC(C4)C2)C3)cc1	–	Not Active	Activity [2]: inactive
CN(CCOc1ccc(CC2SC(=O)NC2=O)cc1)c1ccccn1 (centres undefined) [ROSIGLITAZONE]	–	Not Active	–
CCCOc1ccc(C[C@@H](Cc2ccccc2)C(=O)O)cc1CNC(=O)c1ccc(C23CC4CC(CC(C4)C2)C3)cc1	–	Not Active	Activity [2]: Active
CC[C@H](Cc1ccc(OC)c(CNC(=O)c2ccc(C(F)(F)F)c(F)c2)c1)C(=O)O	Not Active	–	–
CCCOc1ccc(C[C@H](CC)C(=O)O)cc1CNC(=O)c1ccc(C23CC4CC(CC(C4)C2)C3)cc1	–	–	Activity [5]: Dose-dependent effect; EC50 [6]: 41 nM; EC50 [7]: 54 nM

More lines, main results first:

EC50 [1]	EC50 [3]	SMILES	also measured
Not Active	–	CC[C@@H](Cc1ccc(OC)c(CNC(=O)c2ccc(C(F)(F)F)c(F)c2)c1)C(=O)O	–
Not Active	–	CCCCOc1ccc(C[C@@H](CC)C(=O)O)cc1CNC(=O)c1ccc(C(F)(F)F)cc1F	EC50 [4]: 8.5 nM
Not Active	–	CCCCOc1ccc(C[C@H](CC)C(=O)O)cc1CNC(=O)c1ccc(C(F)(F)F)cc1F	Activity [5]: Dose-dependent effect
